Data as given in ChEMBL document CHEMBL4311956, “A Qualified Success: Discovery of a New Series of ATAD2 Bromodomain Inhibitors with a Novel Binding Mode Using High-Throughput Screening and Hit Qualification” (J Med Chem, 2019).
The source made the active and inactive calls.

Key:
[1] = target: T1, ATPase family AAA domain-containing protein 2 (Homo sapiens, UniProt Q6PL18); assay: Binding affinity to human partial length ATAD2A (Q981 to R1108 residues) expressed in Escherichia coli BL21(DE3) cells after 1 hr by competitive binding assay
T1 sequence (Q6PL18 whole entry): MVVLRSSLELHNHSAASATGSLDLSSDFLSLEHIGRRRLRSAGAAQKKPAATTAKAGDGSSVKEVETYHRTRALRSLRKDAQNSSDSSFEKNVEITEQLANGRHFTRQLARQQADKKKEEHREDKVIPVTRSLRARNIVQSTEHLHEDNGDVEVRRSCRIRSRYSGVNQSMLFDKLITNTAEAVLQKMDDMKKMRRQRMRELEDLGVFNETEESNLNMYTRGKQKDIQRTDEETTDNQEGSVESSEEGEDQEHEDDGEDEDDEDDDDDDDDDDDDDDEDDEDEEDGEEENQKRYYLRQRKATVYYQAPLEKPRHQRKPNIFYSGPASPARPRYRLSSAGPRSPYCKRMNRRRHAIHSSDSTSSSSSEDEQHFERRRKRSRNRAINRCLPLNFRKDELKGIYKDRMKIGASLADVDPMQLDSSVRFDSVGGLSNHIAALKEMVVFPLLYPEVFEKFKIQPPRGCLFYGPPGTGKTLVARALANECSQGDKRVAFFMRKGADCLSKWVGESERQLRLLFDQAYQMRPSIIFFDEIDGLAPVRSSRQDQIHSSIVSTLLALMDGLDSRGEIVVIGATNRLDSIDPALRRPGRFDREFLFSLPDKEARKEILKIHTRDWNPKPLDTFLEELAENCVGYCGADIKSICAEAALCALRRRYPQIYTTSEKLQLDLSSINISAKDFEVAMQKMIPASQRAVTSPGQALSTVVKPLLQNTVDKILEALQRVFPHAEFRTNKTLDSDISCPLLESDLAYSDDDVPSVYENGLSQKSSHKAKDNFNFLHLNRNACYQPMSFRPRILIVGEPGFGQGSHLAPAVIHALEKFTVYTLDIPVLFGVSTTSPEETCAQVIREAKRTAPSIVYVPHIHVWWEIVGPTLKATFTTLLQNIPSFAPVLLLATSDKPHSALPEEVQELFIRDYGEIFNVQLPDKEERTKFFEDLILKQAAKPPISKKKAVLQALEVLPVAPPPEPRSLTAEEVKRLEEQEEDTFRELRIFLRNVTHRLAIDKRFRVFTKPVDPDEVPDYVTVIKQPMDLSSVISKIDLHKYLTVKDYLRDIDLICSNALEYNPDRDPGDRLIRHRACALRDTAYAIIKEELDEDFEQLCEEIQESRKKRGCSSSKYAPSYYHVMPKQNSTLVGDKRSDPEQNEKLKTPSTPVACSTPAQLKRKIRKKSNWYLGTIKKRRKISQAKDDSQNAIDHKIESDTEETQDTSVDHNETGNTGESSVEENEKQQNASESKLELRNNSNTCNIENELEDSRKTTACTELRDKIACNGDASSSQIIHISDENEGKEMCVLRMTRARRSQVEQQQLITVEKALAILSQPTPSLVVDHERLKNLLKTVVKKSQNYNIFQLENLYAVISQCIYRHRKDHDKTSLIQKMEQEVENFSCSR

[2] = target: T1, ATPase family AAA domain-containing protein 2; assay: Displacement of Alexa Fluor 488 labelled ligand from ATAD2 bromodomain (981 to 1121 residues) (unknown origin) expressed in Escherichia coli BL21(DE3) cells after 30 mins by TR-FRET assay
[3] = target: Bromodomain-containing protein 4 (Homo sapiens, UniProt O60885, Y97A); assay: Displacement of Alexa Fluor 647 labelled ligand from His6-tagged BRD4 BD2 (1 to 477 residues)/BD1 Y97A mutant (unknown origin) after 30 mins by TR-FRET assay
How it was run: (§1)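 BET selectivity by TR-FRET fluoroligand displacement. Uses tandem BET bromodomain constructs carrying a mutation in the non-assayed bromodomain.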

[4] = target: Bromodomain-containing protein 4 (Homo sapiens, UniProt O60885, Y390A); assay: Displacement of Alexa Fluor 647 labelled ligand from His6-tagged BRD4 BD1 (1 to 477 residues)/BD2 Y390A mutant (unknown origin) after 30 mins by TR-FRET assay; how it was run: as §1
[5] = target: T2, ATPase family AAA domain-containing protein 2 (Homo sapiens) (UniProt Q6PL18); assay: Displacement of SGRG-K(Ac)-GG-K(Ac)-GLG-K(Ac)-GGAKRHRKV-biotin) from His6/FLAG-tagged TEV fused ATAD2 bromodomain (981 to 1121 residues) (unknown origin) expressed in Escherichia coli BL21(DE3) cells up to 10 uM after 30 mins by TR-FRET assay
T2 sequence (whole entry): T1 sequence (Q6PL18 whole entry)

[6] = target: T2, ATPase family AAA domain-containing protein 2 (Homo sapiens); assay: Binding affinity to 15N-labelled ATAD2 (981 to 1108 residues) (unknown origin) at 100 uM by 1H-15N HSQC NMR analysis
How it was run: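 15N–1H HSQC spectra of labelled ATAD2 bromodomain recorded with and without compound at 100 μM. Binding is judged from spectral changes.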

[7] = target: T1, ATPase family AAA domain-containing protein 2; assay: Displacement of biotinylated H4 peptide from His6/FLAG-tagged TEV fused ATAD2 bromodomain (950 to 1148 residues) (unknown origin) expressed in Escherichia coli BL21(DE3) cells after 30 mins by TR-FRET assay
How it was run: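 TR-FRET acetylated-peptide displacement assay using 6H-Flag-tev ATAD2(950–1148). Used for the HTS: single-concentration primary screen with digital plate-pattern correction, then replated duplicate retest and dose–response. A curve-fit cutoff of IC50 > 30 μM applies.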

## CCOC(=O)Nc1cc(-c2ccc(C)c(NS(C)(=O)=O)c2)nn2c(C)nnc12
[1]
  Kd: 44 µM

## CC1CCCN(S(=O)(=O)c2cc(NC(=O)CN3C(=O)CNC3=O)ccc2Br)C1 (configuration not stated)
[2]
  IC50: 0.631 µM
[3]
  IC50: 31.6 µM
[4]
  IC50: > 50.1 µM

## CN1CCN(c2nc(C(=O)c3ccccc3)c3cnn(C)c3n2)CC1
[5]
  Activity: inactive
[6]
  Activity: inactive
[7]
  IC50: 0.03 µM
